In ChEMBL document CHEMBL1138496, “Synthesis and evaluation of a novel indoledione class of long chain fatty acid elongase 6 (ELOVL6) inhibitors” (J Med Chem, 2009) one finds IC50, Activity and concentration data, which are given here for 14 compounds.

Series [1] concerns the target T1, Very long chain fatty acid elongase 6 (Homo sapiens, UniProt Q9H5J4).
T1 sequence (Q9H5J4 whole entry): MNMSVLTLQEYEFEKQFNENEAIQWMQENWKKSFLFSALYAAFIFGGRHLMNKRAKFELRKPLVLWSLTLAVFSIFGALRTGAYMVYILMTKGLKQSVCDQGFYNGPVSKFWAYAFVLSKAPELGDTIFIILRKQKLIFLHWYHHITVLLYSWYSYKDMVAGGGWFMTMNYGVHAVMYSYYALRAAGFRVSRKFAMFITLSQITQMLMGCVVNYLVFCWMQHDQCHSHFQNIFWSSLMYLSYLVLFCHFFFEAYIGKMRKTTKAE
As to the kind of experiment: Inhibition of human ELOVL6 expressed in african green monkey COS7 cells assessed as palmitoyl-CoA elongation. In kind it is cell-based, COS-7. Summed up: (§1)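 IC50 against each ELOVL subtype, each with its own fatty acyl-CoA substrate. Human ELOVL6 used palmitoyl-CoA elongation. Radioactive ELOVL6 products were detected with recombinant histidine-tagged ACBP as a probe. Values are mean ± SE, n ≥ 3.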

Series [2] deals with Mus musculus. Put plainly: Inhibition of ELOVL6 activity in po dosed C57BL/6J mouse liver assessed as […] administered 1 hr before [1-14C]palmitic acid measured after 2 hrs. In kind it is functional, organism-based.
The nature of series [3]: Plasma concentration in mouse at 1 mg/kg, po after 24 hrs. The class given is ADME, organism-based. Further details: dose 1 mg/kg, route oral. Summed up:
(§2)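 Compound was given orally at 1 mg/kg to mice. Plasma levels were sampled at 2, 4, 8 and 24 h. Values are the mean of n = 3 animals.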

Series [4] can be described thus: Plasma concentration in mouse at 1 mg/kg, po after 8 hrs. The class given is ADME, organism-based. Details: dose 1 mg/kg, route oral. Summed up: as §2
Series [5] in a line: Plasma concentration in mouse at 10 mg/kg, po after 2 hrs. In kind it is ADME, organism-based. Further details: dose 10 mg/kg, route oral.
The target in series [6] is T2, Very long chain fatty acid elongase 3 (Homo sapiens, UniProt Q9HB03).
T2 sequence (Q9HB03 whole entry): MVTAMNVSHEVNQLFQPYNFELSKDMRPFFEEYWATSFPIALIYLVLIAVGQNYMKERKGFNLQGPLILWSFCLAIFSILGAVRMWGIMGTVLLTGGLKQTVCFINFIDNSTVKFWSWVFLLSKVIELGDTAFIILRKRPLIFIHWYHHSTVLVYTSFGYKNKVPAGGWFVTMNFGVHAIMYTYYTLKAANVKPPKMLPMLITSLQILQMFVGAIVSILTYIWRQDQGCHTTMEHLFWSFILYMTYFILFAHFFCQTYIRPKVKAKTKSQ
Put plainly: Inhibition of human ELOVL3 expressed in african green monkey COS7 cells assessed as stearoyl-CoA elongation. In kind it is cell-based, COS-7. An outline of the steps:
as §1

Series [7] is described as follows: Plasma concentration in mouse at 1 mg/kg, po after 2 hrs. In kind it is ADME, organism-based. Details: dose 1 mg/kg, route oral. An outline of the steps: as §2
The target in series [8] is T3, Very long chain fatty acid elongase 1 (Homo sapiens, UniProt Q9BW60).
T3 sequence (Q9BW60 whole entry): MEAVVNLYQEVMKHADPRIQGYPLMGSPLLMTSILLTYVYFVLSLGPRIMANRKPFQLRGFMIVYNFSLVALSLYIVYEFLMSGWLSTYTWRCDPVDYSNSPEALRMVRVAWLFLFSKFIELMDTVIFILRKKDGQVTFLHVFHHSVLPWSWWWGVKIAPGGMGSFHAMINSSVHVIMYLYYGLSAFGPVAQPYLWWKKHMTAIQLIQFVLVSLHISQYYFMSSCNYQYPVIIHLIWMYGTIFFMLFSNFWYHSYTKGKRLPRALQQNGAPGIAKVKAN
Put plainly: Inhibition of human ELOVL1 expressed in african green monkey COS7 cells. The class given is cell-based, COS-7. Summed up:
as §1

The target of series [9] is T4, Very long chain fatty acid elongase 3 (Mus musculus, UniProt O35949).
T4 sequence (O35949 whole entry): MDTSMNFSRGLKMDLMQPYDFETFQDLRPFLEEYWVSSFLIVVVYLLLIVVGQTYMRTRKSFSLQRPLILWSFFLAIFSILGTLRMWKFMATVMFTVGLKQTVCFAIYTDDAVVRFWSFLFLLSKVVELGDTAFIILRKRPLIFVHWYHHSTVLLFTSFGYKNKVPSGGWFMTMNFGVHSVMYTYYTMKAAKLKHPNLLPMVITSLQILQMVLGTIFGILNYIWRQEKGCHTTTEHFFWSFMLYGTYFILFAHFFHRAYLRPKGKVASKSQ
Put plainly: Inhibition of mouse ELOVL3 expressed in african green monkey COS7 cells. In kind it is cell-based, COS-7. An outline of the steps:
as §1

Series [10] is described as follows: Drug level in mouse liver at 10 mg/kg, po after 2 hrs. In kind it is ADME, organism-based. Details: dose 10 mg/kg, route oral. To be noted: read-out: Drug uptake.
The nature of series [11]: Plasma concentration in mouse at 1 mg/kg, po after 4 hrs. In kind it is ADME, organism-based. Details: dose 1 mg/kg, route oral. An outline of the steps: as §2
For series [12], the target named is T5, Very long chain fatty acid elongase 6 (Mus musculus, UniProt Q920L5).
T5 sequence (Q920L5 whole entry): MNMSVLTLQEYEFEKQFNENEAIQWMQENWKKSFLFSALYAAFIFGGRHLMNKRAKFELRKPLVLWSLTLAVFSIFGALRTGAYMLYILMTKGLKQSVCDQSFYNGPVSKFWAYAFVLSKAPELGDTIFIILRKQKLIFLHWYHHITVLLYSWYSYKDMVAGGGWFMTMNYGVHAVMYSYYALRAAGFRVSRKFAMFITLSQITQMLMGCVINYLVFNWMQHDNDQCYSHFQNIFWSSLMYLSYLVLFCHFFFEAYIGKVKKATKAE
Put plainly: Inhibition of mouse ELOVL6 expressed in african green monkey COS7 cells. In kind it is cell-based, COS-7. Summed up: as §1

The target in series [13] is T6, Very long chain fatty acid elongase 2 (Homo sapiens, UniProt Q9NXB9).
T6 sequence (Q9NXB9 whole entry): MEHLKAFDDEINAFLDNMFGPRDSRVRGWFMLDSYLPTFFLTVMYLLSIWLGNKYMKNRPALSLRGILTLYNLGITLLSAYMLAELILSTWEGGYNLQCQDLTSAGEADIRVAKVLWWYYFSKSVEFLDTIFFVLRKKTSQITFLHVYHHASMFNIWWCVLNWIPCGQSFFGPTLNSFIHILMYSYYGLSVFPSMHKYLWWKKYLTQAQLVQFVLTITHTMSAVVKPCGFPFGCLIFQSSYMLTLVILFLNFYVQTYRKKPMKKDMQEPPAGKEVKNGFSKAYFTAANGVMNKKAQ
As to the kind of experiment: Inhibition of human ELOVL2 expressed in african green monkey COS7 cells. In kind it is cell-based, COS-7. Summed up:
as §1

Series [14] concerns the target T7, Very long chain fatty acid elongase 5 (Homo sapiens, UniProt Q9NYP7).
T7 sequence (Q9NYP7 whole entry): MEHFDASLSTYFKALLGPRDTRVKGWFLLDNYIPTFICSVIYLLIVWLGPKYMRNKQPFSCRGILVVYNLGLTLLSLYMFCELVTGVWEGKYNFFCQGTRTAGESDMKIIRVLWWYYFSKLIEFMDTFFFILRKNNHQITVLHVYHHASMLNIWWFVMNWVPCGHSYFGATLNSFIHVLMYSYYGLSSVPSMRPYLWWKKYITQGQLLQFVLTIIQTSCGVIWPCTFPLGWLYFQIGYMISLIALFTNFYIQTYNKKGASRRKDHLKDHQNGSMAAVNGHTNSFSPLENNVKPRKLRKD
As to the kind of experiment: Inhibition of human ELOVL5 expressed in african green monkey COS7 cells. The class given is cell-based, COS-7. Summed up:
as §1

The structures appear in SMILES notation.

As to `Cc1[nH]n(C)c(=O)c1C1(C(F)(F)F)C(=O)N(c2ccccc2)C2=C1C(=O)CC(C)(C)C2` (stereo unspecified), in series [1], the IC50 (in general, the midpoint of a concentration-inhibition curve) is 2020 nM.
On the same count and under the same terms, with `Cc1[nH]n(C2CCCCC2)c(=O)c1C1(C(F)(F)F)C(=O)N(c2ccccc2)C2=C1C(=O)CC(C)(C)C2` (stereo unspecified) the figure was greater than 10000 nM; with `Cc1[nH]n(-c2ccccc2)c(=O)c1C1(C(F)(F)F)C(=O)N(c2ccccc2)C2=C1C(=O)CC(c1ccccc1)C2` (stereo unspecified), 6260 nM; with `Cc1[nH]n(C(C)C)c(=O)c1C1(C(F)(F)F)C(=O)N(c2ccccc2)C2=C1C(=O)CC(C)(C)C2` (stereo unspecified), greater than 10000 nM.
Consider `Cc1[nH]n(-c2ccc(OC(F)(F)F)cc2)c(=O)c1C1(C(F)(F)F)C(=O)N(c2ccccc2)C2=C1C(=O)CC(C)(C)C2` (stereo unspecified), for which the Activity result in series [2] was “Dose-dependent effect”. In series [3], this compound registered a concentration at 24 h of 0.4 µM. In [4], this compound registered a concentration at 8 h of 1.4 µM. In addition, the concentration at 2 h is 30 µM in [5], 3.4 µM in [7] and 50 µM in series [10]. Further, the IC50 in series [6] is 337 nM; in series [8], greater than 10000 nM; in series [9], 194 nM; in series [12], 31 nM; in [13], greater than 10000 nM; in [14], greater than 10000 nM. Further, the concentration at 4 h in series [11] was 2.8 µM.
As to `Cc1[nH]n(-c2ccccc2)c(=O)c1C1(C(F)(F)F)C(=O)N(c2ccccc2)C2=C1C(=O)CCC2` (stereo unspecified), the IC50 in series [1] worked out at 4500 nM.
On the same count and under the same terms, for `CC(C)c1[nH]n(-c2ccccc2)c(=O)c1C1(C(F)(F)F)C(=O)N(c2ccccc2)C2=C1C(=O)CC(C)(C)C2` (stereo unspecified) the value was greater than 10000 nM.
For the compound `Cc1[nH]n(-c2ccc(C#N)cc2)c(=O)c1C1(C(F)(F)F)C(=O)N(c2ccccc2)C2=C1C(=O)CC(C)(C)C2` (stereo unspecified), the IC50 in [6] was 1100 nM.
The same measure, in the same setting: for `Cc1ccc(-n2[nH]c(C)c(C3(C(F)(F)F)C(=O)N(c4ccccc4)C4=C3C(=O)CC(C)(C)C4)c2=O)cc1` (stereo unspecified) the value was 375 nM; for `Cc1[nH]n(-c2ccc(Cl)cc2)c(=O)c1C1(C(F)(F)F)C(=O)N(c2ccccc2)C2=C1C(=O)CC(C)(C)C2` (stereo unspecified), 221 nM.
As for `COc1ccc(-n2[nH]c(C)c(C3(C(F)(F)F)C(=O)N(c4ccccc4)C4=C3C(=O)CC(C)(C)C4)c2=O)cc1` (stereo unspecified), the IC50 in series [6] stood at 503 nM.
Take `Cc1[nH]n(-c2ccccc2)c(=O)c1C1(C(F)(F)F)C(=O)N(c2ccccc2)C2=C1C(=O)CC(C)C2` (stereo unspecified): the IC50 in series [1] was 704 nM.
For the compound `Cc1[nH]n(-c2ccccc2)c(=O)c1C1(C(F)(F)F)C(=O)N(c2ccccc2)C2=C1C(=O)CC1(CCC1)C2` (stereo unspecified), the IC50 in series [1] amounted to 123 nM.
In the case of `Cc1[nH]n(-c2ccc(C(C)C)cc2)c(=O)c1C1(C(F)(F)F)C(=O)N(c2ccccc2)C2=C1C(=O)CC(C)(C)C2` (stereo unspecified), the IC50 in series [6] was determined as 59 nM.
